core dimer inh – inhibitors of HCV core protein dimerization, primary screen, biochemical, TR-FRET, high-throughput; TR-FRET GST/Flag-core106 dimerization, 1536-well; inhibition, % at 5 µM; hit rate 0.33% among 300,000; AID 1899, 2009;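 active = inhibition above the mean of all tested compounds plus 3 SD, set per screening campaign, cut at about 45% in these data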
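System – GST-tagged and Flag-tagged HCV core protein residues 1-106 · Repeats – one well for each compound · Technique – TR-FRET 671 and 617 nm emission · Doses – one concentration, 5 µM, in 0.5% DMSO · Times – 4 h, 22.5 °C incubation · Also added – Eu donor and XL665 acceptor anti-tag antibodies · Measure – percent inhibition of core106 dimerization signal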
NS3 helicase inh – inhibitors of HCV NS3 helicase, primary screen, biochemical, Cy5 molecular beacon fluorescence | hit rate 0.56% among 290,000 | NS3 helicase DNA unwinding | inhibition, % at 10.9 µM | Hepatitis C virus NS3 helicase;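 active = inhibition above the mean of all tested compounds plus 3 SD, set per campaign, cut at about 35% in these data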;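 also: 0% = DMSO wells and 100% = thioflavine S control wells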
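System: HCV NS3 helicase fragment; control set: DMSO and thioflavine S; technique: Cy5 fluorescence at 0 and 60 min, beacon hairpin quenching; reagent: beacon DNA duplex substrate plus ATP; replicates: singlicate; schedule: 1 h reaction at 25 °C, ATP-initiated; medium: MOPS buffer pH 6.5 with MgCl2, DTT, Tween20, BSA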
TbMetRS inhib – T. brucei MetRS inhibitors, primary screen, biochemical, luminescence | methionyl-tRNA synthetase (Trypanosoma brucei brucei) | purified T. brucei MetRS, ATP depletion, Kinase-Glo luminescence | inhibition, % at 11.9 µM | hit rate 0.4% among 360,000 | AID 624268, 2012;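 active = inhibition above a per-plate cutoff of the control wells' mean inhibition plus 3 SD, cut at about 5.5% in these data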;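 also: 0% = DMSO wells median and 100% = median of wells with control inhibitor compound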
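assay system = parasite MetRS enzyme | timing = 15 min preincubation, 2 h reaction, all 25 °C | evaluation = percent inhibition relative to median high and low control wells | medium = HEPES buffer containing pyrophosphatase, BSA, spermine, DTT | compound = single dose, 11.9 µM final nominal, 0.9% final DMSO | detection = Kinase-Glo luminescence, ATP depletion format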
Lipid droplet – inhibitors of hepatocyte lipid droplet formation, primary screen, imaging, high-throughput imaging, BODIPY stain; inhibition, % at 6.5 µM; AML12 mouse hepatocytes, oleate lipid droplets; hit rate 0.4% among 240,000;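 active = lipid droplet intensity inhibited by at least 50%, with more than 500 cells counted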
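Assay system: AML12 mouse liver cells | Compound: 6.5 µM single-point dosing | Schedule: Overnight exposure | Technique: Fluorescence imaging, 20x objective, two fields per well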
TbMetRS confirm – T. brucei MetRS inhibitors, confirmation, biochemical, luminescence; shares compounds with TbMetRS inhib; hit rate 93% among 1,400; inhibition, % at 11.9 µM; T. brucei MetRS enzyme, luminescence (ATP depletion); in the data active = inhibition above about 7%
Jurkat cytotox – Jurkat T cell cytotoxicity, cytotoxicity control for T. brucei MetRS inhibitor project, luminescence, high throughput; hit rate 12% among 1,400; AID 624413, 2012; Jurkat cells viability, ATP luminescence; inhibition, % at 8.3 µM; shares compounds with TbMetRS inhib; in the data active = inhibition above about 15%;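 also: 0% = vehicle and 100% = reference inhibitor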
Tb MetRS inh FP – T. brucei MetRS inhibitors, orthogonal assay for T. brucei MetRS inhibitor project, biochemical, fluorescence polarization. shares compounds with TbMetRS inhib. inhibition, % at 11.9 µM. purified T. brucei MetRS. hit rate 44% among 1,400. AID 651607, 2012; in the data active = inhibition above about 17%;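 also: 0% = vehicle wells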
The depositor's hits bear a star. A selection: hits, their analogues and other compounds. The true share with any hit is near 1.3%.

`O=C(CCc1nc2ccccc2c(=O)[nH]1)OCCOc1ccc(Cl)cc1` gave core dimer inh -43.7, NS3 helicase inh -15.0, TbMetRS inhib 16.2*, Lipid droplet 10.2, TbMetRS confirm 30.1*, Jurkat cytotox 4.5 and Tb MetRS inh FP 18.7*.
C/C(=N/NC(=O)c1cc2ccccc2cc1O)c1ccco1 was read as core dimer inh -18.9, NS3 helicase inh 25.8, TbMetRS inhib -0.1 and Lipid droplet -26.3.
For Cc1ccc2nc(/C(C#N)=C\c3cc(O)ccc3[N+](=O)[O-])[nH]c2c1 the results were core dimer inh -1.1, NS3 helicase inh 14.1, TbMetRS inhib 13.7*, Lipid droplet -3.3, TbMetRS confirm 38.0*, Jurkat cytotox -7.0 and Tb MetRS inh FP 9.1.
For O=C(CSCc1nc2ccccc2[nH]1)N1CCN(c2cccc(Cl)c2)CC1 the results were core dimer inh 1.9, NS3 helicase inh -8.6, TbMetRS inhib 13.2*, TbMetRS confirm 26.1*, Jurkat cytotox 3.3 and Tb MetRS inh FP 11.0.
O=C(Nc1ccc2c(c1)OCO2)c1csc([C@@H]2O[C@H](CO)[C@H](O)[C@H](O)[C@H]2O)n1 was read as TbMetRS inhib -0.1.
`CN(CCC(=O)Nc1ccc2c(c1)OCO2)Cc1ccccc1` gave core dimer inh 5.7, NS3 helicase inh 0.4 and TbMetRS inhib 2.1.
Cc1ccc(NS(=O)(=O)c2c(C)[nH]c(C)c2C(=O)N2CCCCC2)c(Cl)c1 was read as core dimer inh -4.7, NS3 helicase inh 0.5, TbMetRS inhib 8.4*, Lipid droplet -15.9, TbMetRS confirm 21.0*, Jurkat cytotox 3.0 and Tb MetRS inh FP 6.8.
For O=[N+]([O-])c1ccc(NCCNc2ccc(Cl)nn2)cc1 the results were core dimer inh 0.1, NS3 helicase inh -7.3, TbMetRS inhib 11.1*, Lipid droplet 6.7, TbMetRS confirm 18.1*, Jurkat cytotox 2.7 and Tb MetRS inh FP 5.0.
`Nc1nc2nonc2nc1N1CCCCC1` gave core dimer inh -5.2, NS3 helicase inh -3.6, TbMetRS inhib 7.1*, TbMetRS confirm 13.5*, Jurkat cytotox 2.9 and Tb MetRS inh FP 2.9.
For O=C(Nc1nccs1)c1ccc(COc2ccccc2Cl)o1 the results were core dimer inh -2.7, NS3 helicase inh -1.2, TbMetRS inhib 0.1 and Lipid droplet 5.1.
For COc1ccc(OC)c(C2C(C#N)=C(N)Oc3cc(C)n(Cc4ccccn4)c(=O)c32)c1 (stereo not drawn) the results were core dimer inh 1.4, NS3 helicase inh 1.1, TbMetRS inhib 89.0*, Lipid droplet -0.9, TbMetRS confirm 14.8*, Jurkat cytotox -8.1 and Tb MetRS inh FP 9.7.
CN(C)CCCCOc1ccc(Br)cc1Cl was read as core dimer inh -5.9, NS3 helicase inh 4.3, TbMetRS inhib 8.0*, Lipid droplet -21.5, TbMetRS confirm 20.6*, Jurkat cytotox 6.5 and Tb MetRS inh FP 11.3.
For COC(=O)Cc1c(C)c2ccc(OCC(=O)c3ccc(OC)c(OC)c3)cc2oc1=O the results were core dimer inh -3.3, NS3 helicase inh 21.2 and Lipid droplet -4.2.
Screening CN(C)c1ccc(-c2[nH][nH]c(=O)c2NC(=O)c2ccccn2)cc1 returned TbMetRS inhib 28.1*, TbMetRS confirm 0.6, Jurkat cytotox 9.0 and Tb MetRS inh FP 4.1.
`CCOC(=O)c1ccc(N2NC(=O)/C(=C/c3ccc(OC(=O)c4ccco4)c(OC)c3)C2=O)cc1` gave core dimer inh 8.4, NS3 helicase inh 29.2 and Lipid droplet 3.5.
For CSc1nc(NCCN(C)C)c2sc3nc(-c4ccco4)c4c(c3c2n1)CCC4 the results were TbMetRS inhib 2.0.
`FC(F)Oc1ccc(NC(=S)NCc2nc3ccccc3[nH]2)cc1` gave core dimer inh -0.3, NS3 helicase inh 2.8, TbMetRS inhib 55.4*, Lipid droplet -8.6, TbMetRS confirm 64.6*, Jurkat cytotox 9.0 and Tb MetRS inh FP 39.6*.
For CC(C)n1cc(/C(N)=N/O)c(=O)n(Cc2ccccc2)c1=O the results were core dimer inh -2.8, NS3 helicase inh -3.6, TbMetRS inhib 0.1 and Lipid droplet -4.5.
O=C(O)c1cccc(C(=O)O)c1Br was read as core dimer inh -14.9, NS3 helicase inh 3.6, TbMetRS inhib -0.1 and Lipid droplet -0.2.
Cc1ccc(-c2nc3ccc(C(=O)O)cc3nc2-c2ccc(C)cc2)cc1 was read as core dimer inh 34.1, NS3 helicase inh 22.6 and TbMetRS inhib -0.5.
Screening Cc1nnc(SCC(=O)NC(C)(C)C)n1NCc1cccc(Br)c1 returned core dimer inh -5.0, NS3 helicase inh -0.5, TbMetRS inhib 0.4 and Lipid droplet -4.5.
O=C(NCCNC(=O)c1ccccc1O)c1ccccc1O was read as core dimer inh -9.4, NS3 helicase inh -0.5, TbMetRS inhib 2.2 and Lipid droplet -4.7.
`CCOc1cc(/C=N/NC(=O)c2cc(C)n(-c3ccc(F)cc3)c2C)ccc1O` gave core dimer inh 13.4, NS3 helicase inh 11.0, TbMetRS inhib 0.7 and Lipid droplet 8.8.
Screening COc1ccc(CCC(=O)NNC(=O)c2cc(Cl)ccc2OC)cc1 returned core dimer inh 4.3, NS3 helicase inh 0.8, TbMetRS inhib 0.2 and Lipid droplet 4.4.
Cc1cc(NC(=O)CCNS(=O)(=O)c2cc(Br)cnc2N)ccc1Br was read as core dimer inh -4.1, NS3 helicase inh -2.9, TbMetRS inhib 30.9*, TbMetRS confirm 47.4*, Jurkat cytotox 5.8 and Tb MetRS inh FP 29.3*.
Screening C(=N\Nc1nc2ccccc2[nH]1)/c1cccc2nccnc12 returned core dimer inh -21.6, NS3 helicase inh -13.8, TbMetRS inhib 5.9*, Lipid droplet -55.1, TbMetRS confirm 9.9*, Jurkat cytotox 95.8* and Tb MetRS inh FP 25.5*.

Source: PubChem BioAssay (several laboratories)
